In experiment [1] the test system is HCC2429 cells. Put plainly: Apoptosis screen of peptide library. The experiment is classed as cell-based, human. The settings on record: representative experiment, Figure 1A, quadruplicate. Summed up:
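A library of 155 peptides (5–15 residues) spanning the 34 EGF-like repeats of the Notch3 ECD was screened. HCC2429 and HeLa cells were seeded at 3,000 cells per well in 384-well format. Annexin V Alexa Fluor 680 (1:2,200 in RPMI) and peptide solution (0.1 mg/ml in RPMI before addition) were added. After overnight incubation, fluorescence was read on an FMAT 8100 HTS system, in quadruplicate per peptide.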

The subject of experiment [2] is HCC2429 cells. The experiment in a line: Apoptosis assay. The experiment is classed as cell-based, human. Conditions: HCC2429, 24 hours, serum-free RPMI, flow cytometry; Figure 2D. Put shortly:
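HCC2429 cells were exposed for 24 hours in serum-free RPMI to Notch3 ECD-derived peptides or peptide–Fc fusion proteins. The concentration was not given. Apoptotic fraction was measured with an Annexin V-FITC kit on a flow cytometer, with a γ-secretase inhibitor as positive control. Comparisons used the Wilcoxon rank-sum test, with significance at P < 0.05.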

On to CATAV [Peptide N102], for which the “Induction of apoptosis (fluorescence, FMAT 8100 HTS)” value with HCC2429 cells [1] is listed as “induced apoptosis”. On to CFHGAT [Peptide N103], for which the “Induction of apoptosis (fluorescence, FMAT 8100 HTS)” value in the experiment with HCC2429 cells [1] is given as “induced apoptosis”. Same read-out and setting: then CLNGGS [Peptide N132], with “induced apoptosis”. On to CVCVNGWTGES [Peptide N17], for which the “Apoptosis (Annexin V-FITC)” value in the experiment on HCC2429 cells [2] is given as “highest apoptotic activity”.

The values are drawn from paper PMC3210016 (Cancer research, 2010).
